The record followed here is ChEMBL document CHEMBL4811225 (J Med Chem, 2021).

Where a SMILES comes first, the peptide text is derived from it. Bridges are numbered along the chain shown (N, C = ends).

Experiment [1] is filed under the species Rattus norvegicus. Description: Selectivity ratio of IC50 for rat alpha2beta2 nAChR to IC50 for rat alpha6/alpha3beta4 nAChR. In outline:
(§1)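 Ratio of each subtype's IC50, from TEVC inhibition of ACh-evoked currents in X. laevis oocytes, to the IC50 at the same species' α6/α3β4 nAChR; IC50 values with 95% CI, n = number of oocytes.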

The species named for experiment [2] is Rattus norvegicus. Description: Selectivity ratio of IC50 for rat alpha7 nAChR to IC50 for rat alpha6/alpha3beta4 nAChR. A digest of the protocol: as §1
The target in experiment [3] is Neuronal acetylcholine receptor; alpha2/beta2 (Rattus norvegicus, UniProt P12389+P12390). Description: Inhibition of rat alpha2beta2 nAChR expressed in Xenopus laevis oocytes assessed as inhibition of acetylcholine-induced current response by two-electrode voltage-clamp method. It counts as cell-based, Oocyte. In outline:
(§2)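 Two-electrode voltage clamp of stage IV–V oocytes 1–5 days after equal-ratio cRNA injection; ACh 100 μM (β2-containing subtypes, α9α10), 1 s every 60 s in frog saline. Peptide perfused up to 1 μM, responses normalized to mean of three control responses; above 1 μM, 5 min static bath. IC50 with 95% CI; n = oocytes.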
On the technique in general: In two-electrode clamp one electrode senses voltage and the other passes current.

The species named for experiment [4] is Rattus norvegicus. Description: Selectivity ratio of IC50 for rat alpha6/alpha3beta2beta3 nAChR to IC50 for rat alpha6/alpha3beta4 nAChR. In outline: as §1
In experiment [5] the target is Neuronal acetylcholine receptor; alpha2/beta2 (Homo sapiens, UniProt P17787+Q15822). Description: Inhibition of human alpha2beta2 nAChR expressed in Xenopus laevis oocytes assessed as inhibition of acetylcholine-induced current response by two-electrode voltage-clamp method. It counts as cell-based, Oocyte. A digest of the protocol:
as §2

For experiment [6], the target named is Neuronal acetylcholine receptor; alpha4/beta2 (Homo sapiens, UniProt P17787+P43681). Description: Inhibition of human alpha4beta2 nAChR expressed in Xenopus laevis oocytes assessed as inhibition of acetylcholine-induced current response by two-electrode voltage-clamp method. It counts as cell-based, Oocyte. A digest of the protocol:
as §2

For experiment [7], the target named is Nicotinic acetylcholine receptor alpha9/alpha10 (Rattus norvegicus) (UniProt P43144+Q9JLB5). Description: Inhibition of rat alpha9alpha10 nAChR expressed in Xenopus laevis oocytes assessed as inhibition of acetylcholine-induced current response at 10 uM by two-electrode voltage-clamp method relative to control. The conditions noted are these: Oocyte. It counts as cell-based. A digest of the protocol:
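Oocytes (stage IV–V) injected with equal-ratio cRNAs of cloned subunits; TEVC 1–5 days post-injection. ACh 100 μM for β2-containing and α9α10 subtypes, 1 s pulses every 60 s. Peptide 10 μM in 5 min static bath; response normalized to ACh response after 5 min control-saline bath; mean ± SD, n = 4.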

The species entered for the next experiment is Homo sapiens. Description: Selectivity ratio of IC50 for human alpha2beta4 nAChR to IC50 for human alpha6/alpha3beta4 nAChR. In outline:
as §1

Experiment [8] has as its target Neuronal acetylcholine receptor subunit alpha-7 (Rattus norvegicus, UniProt Q05941). It counts as cell-based, Oocyte.
Experiment [9] deals with Neuronal acetylcholine receptor; alpha3/beta4 (Homo sapiens, UniProt P30926+P32297). Description: Inhibition of human alpha3beta4 nAChR expressed in Xenopus laevis oocytes assessed as inhibition of acetylcholine-induced current response by two-electrode voltage-clamp method. It counts as cell-based, Oocyte. A digest of the protocol:
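TEVC on stage IV–V oocytes 1–5 days after equal-ratio cRNA injection (α2β4, α3β4, α4β4, α7). ACh 300 μM, 1 s pulses at 60 s intervals under frog saline perfusion. Peptide perfused to 1 μM, normalized to average of three control responses; higher concentrations by 5 min static bath. IC50 with 95% CI, n oocytes.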

For experiment [10], the target named is Nicotinic acetylcholine receptor alpha6/alpha3/beta4 (Rattus norvegicus) (UniProt P04757+P12392+P43143). Description: Inhibition of rat alpha6beta4 nAChR expressed in Xenopus laevis oocytes assessed as recovery of acethylcholine-evoked currents at 10 uM treated for 10 mins followed by compound washout by two-electrode voltage-clamp method relative to control. It counts as cell-based. Further details: scale not given: the % may be the effect or the level left. The conditions noted are these: Oocyte.

Sequence of Neuronal acetylcholine receptor; alpha4/beta2 (P17787 whole entry): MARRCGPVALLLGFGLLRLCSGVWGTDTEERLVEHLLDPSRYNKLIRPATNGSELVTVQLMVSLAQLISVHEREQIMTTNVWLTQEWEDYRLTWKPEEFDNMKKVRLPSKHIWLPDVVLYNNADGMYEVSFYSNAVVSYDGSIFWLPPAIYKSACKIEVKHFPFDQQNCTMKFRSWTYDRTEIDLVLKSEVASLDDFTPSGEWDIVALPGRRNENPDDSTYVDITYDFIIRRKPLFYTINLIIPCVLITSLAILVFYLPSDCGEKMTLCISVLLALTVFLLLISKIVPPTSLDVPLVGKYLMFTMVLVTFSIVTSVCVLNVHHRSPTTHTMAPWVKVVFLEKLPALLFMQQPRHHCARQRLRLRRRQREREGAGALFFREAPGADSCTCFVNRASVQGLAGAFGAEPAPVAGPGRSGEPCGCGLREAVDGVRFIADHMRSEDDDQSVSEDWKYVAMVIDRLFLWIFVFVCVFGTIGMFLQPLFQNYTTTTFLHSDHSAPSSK
Sequence of Neuronal acetylcholine receptor; alpha4/beta2 (P43681 whole entry): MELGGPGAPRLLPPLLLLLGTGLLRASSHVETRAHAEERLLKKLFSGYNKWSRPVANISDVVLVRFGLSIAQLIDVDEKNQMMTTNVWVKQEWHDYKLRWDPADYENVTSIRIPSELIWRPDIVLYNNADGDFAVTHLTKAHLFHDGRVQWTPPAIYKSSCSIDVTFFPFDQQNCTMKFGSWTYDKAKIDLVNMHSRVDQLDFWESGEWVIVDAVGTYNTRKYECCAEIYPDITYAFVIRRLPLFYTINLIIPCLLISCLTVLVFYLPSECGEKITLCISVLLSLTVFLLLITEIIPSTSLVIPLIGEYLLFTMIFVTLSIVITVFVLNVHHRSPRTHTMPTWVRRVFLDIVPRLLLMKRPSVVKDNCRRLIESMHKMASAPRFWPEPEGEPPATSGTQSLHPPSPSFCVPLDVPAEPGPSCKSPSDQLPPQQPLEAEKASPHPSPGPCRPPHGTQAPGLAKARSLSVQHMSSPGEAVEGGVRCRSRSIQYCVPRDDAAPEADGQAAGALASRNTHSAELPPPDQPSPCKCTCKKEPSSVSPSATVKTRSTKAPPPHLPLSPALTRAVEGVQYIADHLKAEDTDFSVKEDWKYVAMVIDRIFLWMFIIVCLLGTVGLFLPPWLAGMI
Sequence of Neuronal acetylcholine receptor; alpha2/beta2 (Homo sapiens, UniProt P17787+Q15822) (P17787 whole entry): as the sequence (P17787 whole entry) above
Sequence of Neuronal acetylcholine receptor; alpha2/beta2 (Homo sapiens, UniProt P17787+Q15822) (Q15822 whole entry): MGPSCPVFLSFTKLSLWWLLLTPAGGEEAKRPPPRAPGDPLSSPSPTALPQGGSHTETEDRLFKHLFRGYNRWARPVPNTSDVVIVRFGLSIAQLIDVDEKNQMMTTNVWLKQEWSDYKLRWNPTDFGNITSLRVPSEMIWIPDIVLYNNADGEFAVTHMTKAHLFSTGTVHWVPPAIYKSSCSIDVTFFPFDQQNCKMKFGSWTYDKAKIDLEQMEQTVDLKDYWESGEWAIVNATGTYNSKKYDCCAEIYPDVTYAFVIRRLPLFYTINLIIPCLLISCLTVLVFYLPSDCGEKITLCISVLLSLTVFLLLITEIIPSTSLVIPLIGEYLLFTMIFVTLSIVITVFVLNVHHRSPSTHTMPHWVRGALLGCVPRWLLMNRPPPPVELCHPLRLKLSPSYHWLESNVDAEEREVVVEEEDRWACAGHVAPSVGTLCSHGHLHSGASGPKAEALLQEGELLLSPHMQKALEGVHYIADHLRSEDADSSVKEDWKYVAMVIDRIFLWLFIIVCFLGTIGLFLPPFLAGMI
Sequence of Neuronal acetylcholine receptor subunit alpha-7 (Q05941 whole entry): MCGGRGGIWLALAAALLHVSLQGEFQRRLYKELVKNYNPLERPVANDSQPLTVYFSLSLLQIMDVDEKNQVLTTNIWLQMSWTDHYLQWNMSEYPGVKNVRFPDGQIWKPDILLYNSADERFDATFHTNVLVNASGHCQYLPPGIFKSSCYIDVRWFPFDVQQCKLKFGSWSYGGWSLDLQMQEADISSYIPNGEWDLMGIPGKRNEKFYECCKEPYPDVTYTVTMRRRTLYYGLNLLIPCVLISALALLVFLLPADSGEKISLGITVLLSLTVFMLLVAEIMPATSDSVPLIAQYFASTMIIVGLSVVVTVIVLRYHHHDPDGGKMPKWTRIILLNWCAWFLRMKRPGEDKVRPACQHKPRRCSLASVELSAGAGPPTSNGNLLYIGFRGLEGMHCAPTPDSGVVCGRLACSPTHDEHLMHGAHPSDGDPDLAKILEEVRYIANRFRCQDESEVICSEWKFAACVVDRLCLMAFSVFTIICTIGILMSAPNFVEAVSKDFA
Sequence of Neuronal acetylcholine receptor; alpha2/beta2 (Rattus norvegicus, UniProt P12389+P12390) (P12389 whole entry, the tested form may be a part): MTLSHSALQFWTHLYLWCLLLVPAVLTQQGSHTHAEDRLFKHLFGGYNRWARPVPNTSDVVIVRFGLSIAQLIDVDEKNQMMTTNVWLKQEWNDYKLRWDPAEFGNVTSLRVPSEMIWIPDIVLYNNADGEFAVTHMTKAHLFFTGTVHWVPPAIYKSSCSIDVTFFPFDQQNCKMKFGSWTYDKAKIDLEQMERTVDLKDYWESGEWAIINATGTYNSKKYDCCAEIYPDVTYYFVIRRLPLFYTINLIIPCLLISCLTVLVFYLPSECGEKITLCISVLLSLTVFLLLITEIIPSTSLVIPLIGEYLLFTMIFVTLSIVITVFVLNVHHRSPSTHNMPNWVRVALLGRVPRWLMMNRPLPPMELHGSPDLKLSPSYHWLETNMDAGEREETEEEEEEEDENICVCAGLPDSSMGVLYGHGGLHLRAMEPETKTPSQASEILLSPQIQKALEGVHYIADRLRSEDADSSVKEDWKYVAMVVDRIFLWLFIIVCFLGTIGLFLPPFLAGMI
Sequence of Neuronal acetylcholine receptor; alpha2/beta2 (Rattus norvegicus, UniProt P12389+P12390) (P12390 whole entry, the tested form may be a part): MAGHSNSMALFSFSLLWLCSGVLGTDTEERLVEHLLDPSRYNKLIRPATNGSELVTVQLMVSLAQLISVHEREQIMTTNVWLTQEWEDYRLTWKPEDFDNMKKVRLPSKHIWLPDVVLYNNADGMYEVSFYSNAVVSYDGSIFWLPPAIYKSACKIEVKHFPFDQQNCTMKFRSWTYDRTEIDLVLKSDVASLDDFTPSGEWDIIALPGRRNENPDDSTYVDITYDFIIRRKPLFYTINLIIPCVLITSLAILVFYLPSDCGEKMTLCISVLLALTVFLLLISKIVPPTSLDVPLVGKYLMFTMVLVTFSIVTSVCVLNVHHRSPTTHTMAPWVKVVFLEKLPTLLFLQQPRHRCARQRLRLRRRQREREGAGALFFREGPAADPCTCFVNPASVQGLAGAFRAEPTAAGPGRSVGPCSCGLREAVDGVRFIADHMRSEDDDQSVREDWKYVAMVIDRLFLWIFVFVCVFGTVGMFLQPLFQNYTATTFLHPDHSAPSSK
Sequence of Neuronal acetylcholine receptor; alpha3/beta4 (P30926 whole entry, the tested form may be a part): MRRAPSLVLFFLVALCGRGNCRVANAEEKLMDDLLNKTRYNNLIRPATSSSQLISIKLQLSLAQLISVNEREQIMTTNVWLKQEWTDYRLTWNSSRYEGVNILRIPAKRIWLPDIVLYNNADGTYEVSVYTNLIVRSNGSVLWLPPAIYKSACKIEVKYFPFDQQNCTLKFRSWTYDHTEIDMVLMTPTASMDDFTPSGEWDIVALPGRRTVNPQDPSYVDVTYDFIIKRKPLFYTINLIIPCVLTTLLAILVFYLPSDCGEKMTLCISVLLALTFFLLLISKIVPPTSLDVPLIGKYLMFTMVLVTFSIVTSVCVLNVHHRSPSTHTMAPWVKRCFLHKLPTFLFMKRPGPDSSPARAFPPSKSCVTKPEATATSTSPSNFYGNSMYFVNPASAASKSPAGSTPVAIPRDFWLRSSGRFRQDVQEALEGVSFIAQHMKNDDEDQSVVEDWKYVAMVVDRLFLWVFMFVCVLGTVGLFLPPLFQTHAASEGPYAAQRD
Sequence of Neuronal acetylcholine receptor; alpha3/beta4 (P32297 whole entry, the tested form may be a part): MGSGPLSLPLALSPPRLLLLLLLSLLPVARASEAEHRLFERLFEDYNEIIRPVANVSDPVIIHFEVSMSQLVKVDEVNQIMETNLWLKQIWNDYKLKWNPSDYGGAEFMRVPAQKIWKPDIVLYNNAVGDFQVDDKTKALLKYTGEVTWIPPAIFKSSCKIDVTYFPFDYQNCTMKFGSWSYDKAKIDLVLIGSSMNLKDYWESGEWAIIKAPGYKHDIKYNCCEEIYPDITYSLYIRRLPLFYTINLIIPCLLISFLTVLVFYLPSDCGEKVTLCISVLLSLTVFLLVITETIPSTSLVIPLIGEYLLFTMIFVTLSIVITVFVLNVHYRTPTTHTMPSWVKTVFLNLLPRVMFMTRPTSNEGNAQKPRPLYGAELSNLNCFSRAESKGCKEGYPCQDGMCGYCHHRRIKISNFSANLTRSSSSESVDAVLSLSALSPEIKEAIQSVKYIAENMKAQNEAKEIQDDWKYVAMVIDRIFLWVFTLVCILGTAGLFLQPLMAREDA

On to `CC[C@H](C)[C@@H]1NC(=O)[C@H](CCC(=O)O)NC(=O)[C@@H]2CCCN2C(=O)[C@H](Cc2cnc[nH]2)NC(=O)[C@H](CC(N)=O)NC(=O)[C@H](C(C)C)NC(=O)[C@H](CC(N)=O)NC(=O)[C@@H]2CSSC[C@H](NC(=O)CN)C(=O)N[C@@H](CSSC[C@@H](C(N)=O)NC1=O)C(=O)N[C@@H](CO)C(=O)N[C@@H](Cc1cnc[nH]1)C(=O)N1CCC[C@H]1C(=O)N[C@@H](C(C)C)C(=O)N2` (H-GCCSHPVCNVNHPEIC-NH2; disulfide 2-8, 3-16), for which the Ratio IC50 in the experiment filed under Rattus norvegicus [1] was above 20000; in the experiment filed under Rattus norvegicus [2], above 20000; in the experiment filed under Rattus norvegicus [4] it was 227; in the experiment filed under Homo sapiens, above 50000. The IC50 – broadly, the point on the concentration scale where inhibition reaches its midpoint – in experiment [3] was above 10 µM; in experiment [5], above 10 µM; in experiment [6], above 10 µM; in experiment [8], above 10 µM; in experiment [9] it was 0.179 µM. Moreover, the inhibition – broadly, the percentage by which the read-out fell short of the control – in experiment [7] amounted to 69%. The Activity in experiment [10] turned out to be 6%.
